Experimental data taken from ChEMBL document CHEMBL1833841, “Synthesis and biological evaluation of a novel class of isatin analogs as dual inhibitors of tubulin polymerization and Akt pathway” (Bioorg Med Chem, 2011).
Where a name gives a salt, the structure may show the parent alone. Active and inactive are the calls of the source. The rule behind the calls is not given here.

Assays:
HT-29 [1] = experiment: Cytotoxicity against human HT-29 cells after 48 hrs by MTS assay; format: functional, cell-based; details: HT-29, 48 h
Procedure, shortened: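 HT29 cells maintained in RPMI with 10% FBS. 5×10^3 cells/well were left to adhere 24 h, then exposed 48 h to compound (DMSO stock diluted in DMEM, 0.5–50 µM). MTS absorbance at 490 nm normalized to control. IC50 from sigmoidal variable-slope fit. Triplicates, at least two independent experiments.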

A549 = experiment: Cytotoxicity against human A549 cells after 48 hrs by MTS assay; format: functional, cell-based; details: A549, 48 h
Procedure, shortened: (§1)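 A549, MCF-7 and UACC903 cells grown in DMEM with 10% FBS at 37°C, 5% CO2. 5×10^3 cells/well were left to adhere 24 h, then treated 48 h with compound (DMSO stock diluted in DMEM, 0.5–50 µM). MTS read at 490 nm and normalized to control. Dose-response fitted as sigmoidal, variable slope. Triplicates from at least two independent experiments.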

UACC-903 = experiment: Cytotoxicity against human UACC903 cells after 48 hrs by MTS assay; format: functional, cell-based; details: UACC-903, 48 h; procedure, shortened: as §1
MCF7 = experiment: Cytotoxicity against human MCF7 cells after 48 hrs by MTS assay; format: functional, cell-based; details: MCF7, 48 h; procedure, shortened: as §1
HT-29 [2] = experiment: Induction of apoptosis in human HT-29 cells assessed as increase in caspase 3/7 activation after 24 hrs by fluorescence spectrophotometry; format: functional, cell-based
Procedure, shortened: (§2)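 HT29 cells seeded at 1×10^4/well and grown 24 h, then treated 24 h with 1.25–5 µM compound or DMSO. Equal volume of Apo-ONE caspase-3/7 reagent added, shaken 30 s, incubated 2 h at RT. Cleaved-substrate fluorescence read at ex 498/em 521 nm, expressed relative to DMSO cells. Means ± SD, triplicate, one representative experiment.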

HT-29 [3] = experiment: Induction of apoptosis in human HT-29 cells at 2.5 uM after 24 hrs by PE annexin V and 7-Aminoactinomycin D staining-based flow cytometry; format: functional
Procedure, shortened: (§3)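 HT29 cells (RPMI, 10% FBS) treated with 1.25, 2.5 or 5 μM, or DMSO control, for 24 h at 37 °C. Cells then harvested, washed twice in cold PBS and resuspended at 1×10^6 cells/ml in binding buffer. Stained with PE annexin V and 7-AAD for 15 min at RT in the dark, then analysed by flow cytometry. 7-AAD-positive cells counted as dead.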

HT-29 [4] = experiment: Induction of apoptosis in human HT-29 cells at 1.25 uM after 24 hrs by PE annexin V and 7-Aminoactinomycin D staining-based flow cytometry; format: functional; procedure, shortened: as §3
HT-29 [5] = experiment: Induction of apoptosis in human HT-29 cells assessed as early apoptotic cells at 5 uM after 24 hrs by PE annexin V and 7-Aminoactinomycin D staining-based flow cytometry (reference value: 1.37%); format: functional
Procedure, shortened: (§4)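 HT29 cells were treated with 1.25–5.0 µM compound or DMSO for 24 h at 37°C, harvested by low-speed centrifugation and washed twice in cold PBS. They were resuspended in binding buffer at 1×10^6 cells/ml, stained with PE annexin V and 7-AAD for 15 min at RT in the dark, and quantified by flow cytometry.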

HT-29 [6] = experiment: Induction of apoptosis in human HT-29 cells assessed as viable cells at 2.5 uM after 24 hrs by PE annexin V and 7-Aminoactinomycin D staining-based flow cytometry (reference value: 93.2%); format: functional; details: HT-29, 24 h, read-out: Activity; procedure, shortened: as §4
HT-29 [7] = experiment: Induction of apoptosis in human HT-29 cells assessed as early apoptotic cells at 1.25 uM after 24 hrs by PE annexin V and 7-Aminoactinomycin D staining-based flow cytometry (reference value: 1.37%); format: functional; procedure, shortened: as §4
HT-29 [8] = experiment: Induction of apoptosis in human HT-29 cells assessed as late apoptosis or necrotic cells at 2.5 uM after 24 hrs by PE annexin V and 7-Aminoactinomycin D staining-based flow cytometry (reference value: 4.1%); format: functional; procedure, shortened: as §4
HT-29 [9] = experiment: Induction of apoptosis in human HT-29 cells after 24 hrs by PE annexin V and 7-Aminoactinomycin D staining-based flow cytometry; format: functional, cell-based; procedure, shortened: as §4
HT-29 [10] = experiment: Inhibition of AKT expression in human HT-29 cells assessed as total AKT level at 2 uM after 24 hrs by Western blotting; format: functional, cell-based
Procedure, shortened: (§5)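 HT29 cells treated 24 h with 1 or 2 µM compound or no drug. Lysed in HEPES/NaCl/EDTA/NP40 buffer with phosphatase and protease inhibitors. Protein equalized by Bradford, run on 10% gels, semi-dry transfer to nitrocellulose, blocked in 5% milk. Pan-Akt or phospho-Akt rabbit polyclonal primaries overnight at 4°C, HRP secondaries, chemiluminescence. β-actin loading control.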

[11] = biological target: RAC-alpha serine/threonine-protein kinase (Homo sapiens) (UniProt P31749); experiment: Inhibition of AKT phosphorylation in human HT-29 cells assessed as p-AKT level at 1 uM after 24 hrs by Western blotting; format: cell-based; procedure, shortened: as §5
RAC-alpha serine/threonine-protein kinase (Homo sapiens), sequence (P31749 whole entry): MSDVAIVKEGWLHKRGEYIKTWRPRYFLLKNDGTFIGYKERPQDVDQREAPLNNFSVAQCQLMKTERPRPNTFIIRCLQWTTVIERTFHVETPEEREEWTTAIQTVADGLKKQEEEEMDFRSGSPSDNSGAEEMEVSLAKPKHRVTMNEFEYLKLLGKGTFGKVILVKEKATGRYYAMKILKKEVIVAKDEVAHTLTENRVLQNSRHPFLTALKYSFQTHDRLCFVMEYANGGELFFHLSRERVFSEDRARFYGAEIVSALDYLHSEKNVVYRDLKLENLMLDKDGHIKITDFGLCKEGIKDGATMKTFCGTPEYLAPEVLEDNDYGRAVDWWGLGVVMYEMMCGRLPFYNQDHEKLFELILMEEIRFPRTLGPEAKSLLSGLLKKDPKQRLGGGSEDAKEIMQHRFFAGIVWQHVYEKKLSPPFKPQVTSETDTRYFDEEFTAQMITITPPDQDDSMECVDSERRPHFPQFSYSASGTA

HT-29 [12] = experiment: Inhibition of AKT expression in human HT-29 cells assessed as total AKT level at 1 uM after 24 hrs by Western blotting; format: functional, cell-based; procedure, shortened: as §5
HT-29 [13] = experiment: Induction of apoptosis in human HT-29 cells assessed as late apoptosis or necrotic cells at 5 uM after 24 hrs by PE annexin V and 7-Aminoactinomycin D staining-based flow cytometry (reference value: 4.1%); format: functional; procedure, shortened: as §4
HT-29 [14] = experiment: Induction of apoptosis in human HT-29 cells assessed as early apoptotic cells at 2.5 uM after 24 hrs by PE annexin V and 7-Aminoactinomycin D staining-based flow cytometry (reference value: 1.37%); format: functional; procedure, shortened: as §4
HT-29 [15] = experiment: Induction of apoptosis in human HT-29 cells assessed as viable cells at 5 uM after 24 hrs by PE annexin V and 7-Aminoactinomycin D staining-based flow cytometry (reference value: 93.2%); format: functional; details: HT-29, 24 h, read-out: Activity; procedure, shortened: as §4
HT-29 [16] = experiment: Induction of apoptosis in human HT-29 cells assessed as dead cells at 5 uM after 24 hrs by PE annexin V and 7-Aminoactinomycin D staining-based flow cytometry (reference value: 1.33%); format: functional; procedure, shortened: as §3
HT-29 [17] = experiment: Induction of apoptosis in human HT-29 cells at 5 uM after 24 hrs by PE annexin V and 7-Aminoactinomycin D staining-based flow cytometry (reference value: 6.8%); format: functional; procedure, shortened: as §3
HT-29 [18] = experiment: Induction of apoptosis in human HT-29 cells assessed as dead cells at 1.25 uM after 24 hrs by PE annexin V and 7-Aminoactinomycin D staining-based flow cytometry (reference value: 1.33%); format: functional; procedure, shortened: as §3
HT-29 [19] = experiment: Induction of apoptosis in human HT-29 cells assessed as DNA fragmentation at 5 uM after 48 hrs by TUNEL assay; format: functional, cell-based
Procedure, shortened: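 1×10^5 HT29 cells/well grown 24 h in 10% serum medium, then exposed to 5 µM compound. Fragmented DNA stained with ApopTag Red in situ kit, Hoechst nuclear counterstain. Red TUNEL-positive versus blue total nuclei scored by fluorescence microscopy.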

HT-29 [20] = experiment: Induction of apoptosis in human HT-29 cells assessed as viable cells at 1.25 uM after 24 hrs by PE annexin V and 7-Aminoactinomycin D staining-based flow cytometry (reference value: 93.2%); format: functional; details: HT-29, 24 h, read-out: Activity; procedure, shortened: as §4
HT-29 [21] = experiment: Induction of apoptosis in human HT-29 cells assessed as late apoptosis or necrotic cells at 1.25 uM after 24 hrs by PE annexin V and 7-Aminoactinomycin D staining-based flow cytometry (reference value: 4.1%); format: functional; procedure, shortened: as §4
MEF = experiment: Cytotoxicity against mouse MEF cells after 48 hrs by MTS assay; format: cell-based
Procedure, shortened: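 Mouse embryonic fibroblasts exposed to compound for 48 h; viability then read by MTS colorimetric assay. IC50 derived from the viability data.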

HT-29 [22] = experiment: Induction of apoptosis in human HT-29 cells assessed as increase in caspase 3/7 activation after 24 hrs by fluorescence spectrophotometry relative to control; format: functional; design: concentration or dose not given beside the values; procedure, shortened: as §2
HT-29 [23] = experiment: Induction of apoptosis in human HT-29 cells assessed as dead cells at 2.5 uM after 24 hrs by PE annexin V and 7-Aminoactinomycin D staining-based flow cytometry (reference value: 1.33%); format: functional; procedure, shortened: as §3
Bos taurus = species: Bos taurus; experiment: Inhibition of bovine brain tubulin polymerization at 10 uM after 1 hrs by fluorescence assay
Procedure, shortened: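 Compound at 10 µM final, DMSO as control. Fluorescence (ex 360, em 440 nm) read every 10 s for 1 h at 37°C, duplicate wells.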

[24] = biological target: RAC-alpha serine/threonine-protein kinase (Homo sapiens) (UniProt P31749); experiment: Inhibition of AKT phosphorylation in human HT-29 cells assessed as p-AKT level at 2 uM after 24 hrs by Western blotting; format: cell-based; procedure, shortened: as §5

Row | SMILES | IC50 (HT-29 [1]) | IC50 (A549) | IC50 (UACC-903) | IC50 (MCF7) | Activity (HT-29 [2]) | Activity (HT-29 [3]) | Activity (HT-29 [4]) | Activity (HT-29 [5]) | viability at 2.5 µM (HT-29 [6]) | Activity (HT-29 [7]) | Activity (HT-29 [8]) | Activity (HT-29 [9]) | inhibition (HT-29 [10]) | inhibition [11] | inhibition (HT-29 [12]) | Activity (HT-29 [13]) | Activity (HT-29 [14]) | viability at 5 µM (HT-29 [15]) | Activity (HT-29 [16]) | inhibition (Bos taurus) | also measured
1 | N#C[Se]CCCCN1C(=O)C(=O)c2cc(Br)cc(Br)c21 | 2390 nM | 3.15 µM | 9.03 µM | 1.53 µM |  |  |  |  |  |  |  |  |  |  |  |  |  |  |  |  | 
2 | O=C1C(=O)N(Cc2ccc(CBr)cc2)c2c(Br)cc(Br)cc21 | 5100 nM | 7.86 µM | 2.64 µM | 27.7 µM |  |  |  |  |  |  |  |  |  |  |  |  |  |  |  |  | 
3 | N#CSCc1ccc(CN2C(=O)C(=O)c3cc(Br)cc(Br)c32)cc1 | 1140 nM | 2.53 µM | 2.23 µM | 24.7 µM | Dose-dependent effect | 39.46% | 11.47% | 2.68% | 60.6% | 4.42% | 21.1% | Dose-dependent effect | Active | inactive | Active | 52.9% | 10.6% | 33.1% | 11.4% | 71% | Activity (HT-29 [17]): 66.98%; Activity (HT-29 [18]): 2.59%; Activity (HT-29 [19]): Active; viability at 1.25 µM (HT-29 [20]): 88.5%; Activity (HT-29 [21]): 4.46%; IC50 (MEF): > 20 µM; fold change (FC) (HT-29 [22]): 16; Activity (HT-29 [23]): 7.76%
4 | O=C1C(=O)N(CCCCCl)c2c(Br)cc(Br)cc21 | 2510 nM | 3.81 µM | 3.74 µM | 14.9 µM |  |  |  |  |  |  |  |  |  |  |  |  |  |  |  |  | 
5 | O=C1C(=O)N(CCCN=C=S)c2c(Br)cc(Br)cc21 | 1560 nM | 2.13 µM | 4.37 µM | 8.96 µM | Dose-dependent effect | 21.23% | 8.54% | 4.78% | 78.8% | 2.83% | 11.4% | Dose-dependent effect | Active | inactive | inactive | 48.5% | 6.93% | 38.5% | 8.22% | 62% | inhibition [24]: Active; Activity (HT-29 [17]): 61.5%; Activity (HT-29 [18]): 1.92%; Activity (HT-29 [19]): Active; viability at 1.25 µM (HT-29 [20]): 91.5%; Activity (HT-29 [21]): 3.79%; IC50 (MEF): > 20 µM; fold change (FC) (HT-29 [22]): 16; Activity (HT-29 [23]): 2.9%
6 | CC[C@]1(O)C[C@@H]2CN(CCc3c([nH]c4ccccc34)[C@@](C(=O)OC)(c3cc4c(cc3OC)N(C)[C@H]3[C@@](O)(C(=O)OC)[C@H](OC(C)=O)[C@]5(CC)C=CCN6CC[C@]43[C@@H]65)C2)C1 [VINBLASTINE SULFATE] | 550 nM |  | 1.65 µM |  |  |  |  |  |  |  |  |  |  |  |  |  |  |  |  | 66% | 
